# Compound activity: PubChem, Johns Hopkins Ion Channel Center
# RGS4 act: potentiators or activators of RGS4; AID 463111; B-score at 10 µM; 310,000 compounds, 0.92% hits; HEK293 M3R/inducible RGS4, carbachol calcium flux Fluo4; active compounds read low;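 active = B-score of the integrated calcium signal more than 4 SD below the library mean, with starting fluorescence not abnormally high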;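 note: negative B-score means reduced calcium response which marks RGS4 activation or potentiation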
#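 Assay system: HEK293 FlpIn-TREx cells, stable M3R, doxycycline-inducible RGS4 / Probe or stimulus: carbachol, ECmax concentration / Times: overnight RGS4 induction, 30 min dye load 37 °C, 20 min compound RT / Signal: kinetic calcium fluorescence imaging with Fluo4-AM dye, 2 µM / Measure: Agonist-evoked peak-minus-minimum fluorescence over baseline, integrated ratio, B score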
# MrgX1 PAM: allosterically activates human MrgX1 receptor signaling. Q96LB2. MrgX1-HEK293, Fluo-4 calcium flux, FDSS; active compounds read high. B-score at 10 µM. 310,000 compounds, 0.63% hits;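 active = plate-corrected calcium response at least 3 library SD above typical, normal starting fluorescence, not activating the receptor alone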;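 note: compound read alongside a low EC10 to EC30 dose of BAM8-22 agonist; peak minus trough fluorescence over baseline measured at the second addition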
# Target sequence (Q96LB2 whole entry, looked up): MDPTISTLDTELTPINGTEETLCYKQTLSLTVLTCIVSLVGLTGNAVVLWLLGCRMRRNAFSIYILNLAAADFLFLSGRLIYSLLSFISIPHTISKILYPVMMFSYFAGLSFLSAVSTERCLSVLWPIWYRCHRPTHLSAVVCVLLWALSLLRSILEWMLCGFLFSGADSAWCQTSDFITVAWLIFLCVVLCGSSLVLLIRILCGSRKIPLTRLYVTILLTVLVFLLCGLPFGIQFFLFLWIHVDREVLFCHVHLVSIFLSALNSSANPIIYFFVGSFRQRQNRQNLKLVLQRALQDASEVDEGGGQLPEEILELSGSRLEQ
# RGS4 block: inhibitors of human RGS4 | HEK293 M3R/RGS4 inducible, Fluo-4 calcium flux; active compounds read high; triggered by carbachol at its EC20 | B-score at 10 µM | P49798 | 310,000 compounds, 0.45% hits;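 active = B-score, a plate-corrected calcium signal, over three deviations above library mean, with baseline fluorescence within five deviations of library mean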;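 note: RGS4 expression induced by doxycycline in cells with stable M3 receptor; B-score is computed from the integrated fluorescence ratio over baseline after carbachol; higher B-score means a larger calcium signal and so more RGS4 inhibition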
# Target sequence (P49798 whole entry, looked up): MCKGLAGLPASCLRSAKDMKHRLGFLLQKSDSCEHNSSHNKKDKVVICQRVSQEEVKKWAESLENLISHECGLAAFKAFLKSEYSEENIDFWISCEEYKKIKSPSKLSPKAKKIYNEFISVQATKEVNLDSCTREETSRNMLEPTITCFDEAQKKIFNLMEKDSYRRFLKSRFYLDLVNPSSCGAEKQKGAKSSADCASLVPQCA
# MrgX1 antagonist: antagonists of human MrgX1 receptor; AID 588676; 310,000 compounds, 1.3% hits; B-score at 10 µM; Q96LB2; MRGX1-HEK293 calcium flux, Fluo-4, BAM8-22 antagonism; active compounds read low;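 active = calcium-response B-score plate-corrected more than 3 library SD below zero, starting fluorescence within 5 deviations, no agonist response on first addition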;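 note: peak minus trough fluorescence over baseline after final BAM8-22 challenge near maximal dose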
# MrgX1 ag: activates human MrgX1 receptor signaling | Q96LB2 | MrgX1-HEK293 cells, Fluo-4 calcium fluorescence, agonist mode; active compounds read high | B-score at 10 µM | 310,000 compounds, 0.44% hits | AID 588627;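 active = calcium response B-score plate-corrected fluorescence ratio at least 3 library SD, with starting fluorescence B-score inside 5 SD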
#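 Assay system: MrgX1-expressing HEK293 cells / Amount: fifteen thousand cells per well / Doses: test compound in the initial addition of three / Timing: cells plated overnight, dye loaded 0.5 h 37 °C, 0.5 h room temperature / Technique: kinetic calcium dye fluorescence, Fluo-4 NW / Control set: positive and negative controls per plate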
# MrgX1 ag confirm: confirmation of human MrgX1 receptor agonists | shares compounds with MrgX1 ag | MrgX1-HEK293, Fluo-4 calcium fluorescence, FDSS | activation, % at 10 µM | 600 compounds, 78% hits;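 active = calcium signal rise, corrected for plate position, at least 3 library SD high, with starting brightness within 5 such deviations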
# HEK293 Ca flux: activity in parental HEK293 cells lacking MrgX1 | Fluo-4 calcium fluorescence, FDSS | 4,000 compounds, 2% hits | fluorescence ratio F(max-min)/F0 at 10 µM | AID 624111 | shares compounds with MrgX1 antagonist;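 active = duplicate-averaged calcium fluorescence ratio at least three times the standard deviation of buffer wells, a nonspecific response in parental cells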
# HEK293 Ca counter: counter-screen for MrgX1 allosteric activators: effect in parental HEK293 cells. fluorescence ratio F(max-min)/F0 at 10 µM. shares compounds with MrgX1 antagonist. parental HEK293 calcium flux, Fluo-4 fluorescence ratio; active compounds read high. 4,000 compounds, 0.4% hits;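 active = calcium fluorescence ratio, averaged over duplicates, at least 3 SD of the buffer-well ratio, meaning a nonspecific response in receptor-free cells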;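 note: untransfected parental HEK293 lacking MrgX1 used as counterscreen for MrgX1 allosteric activators; fluorescence change taken during the second addition on a kinetic imager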
# HEK293 Ca cntr2: counter-screen for MrgX1 activators: effect in parental HEK293 cells. fluorescence ratio F(max-min)/F0 at 10 µM. AID 624115. 4,000 compounds, 8.7% hits. shares compounds with MrgX1 antagonist. Fluo-4 calcium fluorescence (FDSS); active compounds read high;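 active = calcium fluorescence ratio at least three times the spread of buffer wells, meaning a non-specific response in parental cells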
# Numbers without * were called inactive; i = inactive; . = not tested or not shown. Shown are actives, neighbours in structure and some others; about 3.5% of the full set was active somewhere.
SMILES,RGS4 act,MrgX1 PAM,RGS4 block,MrgX1 antagonist,MrgX1 ag,MrgX1 ag confirm,HEK293 Ca flux,HEK293 Ca counter,HEK293 Ca cntr2
Cc1cc(OC(=O)c2ccccc2)n(CCC#N)n1,i,i,i,i,38*,195%*,i,i,i
CCCOc1ccc(C(=O)NNC(=S)NC(=O)c2ccccc2)cc1,-8.4*,i,i,i,91*,663%*,i,i,128*
CCN1CCc2c(sc(NC(=O)c3ccc4ccccc4c3)c2C(N)=O)C1,i,i,i,i,44*,i,i,i,i
O=C(NCCNc1ccccc1[N+](=O)[O-])c1cc(F)c(F)cc1Cl,i,i,i,i,i,.,.,.,.
Cc1ccc(CSC2=NCCN2C(=O)c2ccc(S(=O)(=O)N(C)C)cc2)cc1,i,i,i,i,i,.,.,.,.
CC(C)C(=O)Nc1ccc(C(=O)NNC(=S)NC(=O)c2ccccc2[N+](=O)[O-])cc1,i,i,i,i,i,.,.,.,.
O=C(CC1Sc2ccccc2NC1=O)Nc1cccnc1 (stereo not given),i,i,i,i,i,.,.,.,.
O=C(CCn1c(=O)c2cccn2c2ccccc21)Nc1ccc(F)cc1,i,i,i,i,i,.,.,.,.
Cc1nn(C)c(C(=O)N/N=C/c2cc3c(cc2Br)OCO3)c1Br,i,i,i,i,i,.,.,.,.
O=C(Nc1ccc(S(=O)(=O)Nc2nccs2)cc1)c1cc(-c2ccccc2)nc2ccccc12,i,i,i,i,i,.,.,.,.
O=C(NCc1ccccc1)C12CC3CC(CC(C3)C1)C2,i,i,i,i,i,.,.,.,.
Cc1ccc(N(C(=O)CNC(=O)c2ccco2)C(C(=O)NC2CCCCC2)c2ccncc2)c(C)c1 (stereo not given),i,i,i,i,i,.,.,.,.
CCN(CC)CCC#CC1(O)c2ccccc2-c2ccccc21,i,i,i,i,i,.,.,.,.
O=C(Nc1ccc2oc(-c3ccccc3Cl)nc2c1)c1ncn[nH]1,i,i,i,i,55*,i,i,i,i
COc1ccc(-c2csc(NC(=O)CSc3n[nH]c(N)n3)n2)cc1,i,i,i,i,i,.,.,.,.
CN(C)c1ccc(/C=C(/C(=O)c2ccc(Cl)cc2Cl)n2cncn2)cc1,i,i,i,i,77*,i,0.33*,i,i
CC(C)CNC(=S)NNC(=O)c1csc2c1CCC(C)C2 (stereo not given),i,i,i,i,i,.,.,.,.
CCCOc1ccc(C(=O)NNC(=S)NC(=O)c2ccco2)cc1,i,i,i,i,146*,661%*,i,i,127*
COc1ccccc1-c1cc(C(=O)N2CCN(S(=O)(=O)c3ccc(C)cc3)CC2)[nH]n1,i,i,i,i,i,.,.,.,.
Nc1c(C(=O)c2ccccc2)oc2ccccc12,i,i,i,i,i,.,.,.,.
CC(=Nc1cccc(O)c1)c1sc2ccccc2c1O,i,i,i,i,28*,144%*,i,i,i
O=C1COc2ccc(C(=O)CSc3nnc(Cc4cccs4)n3-c3ccccc3)cc2N1,i,i,i,i,27*,175%*,i,i,i
O=C(NC(=S)NNC(=O)c1ccccc1O)c1cccs1,i,i,i,i,132*,358%*,i,i,71*
Cc1cc(C)c(S(=O)(=O)N2CCCCC2)c(C)c1N(C)S(=O)(=O)c1ccc(Cl)cc1,i,i,i,i,i,.,.,.,.
O=C(Cc1ccc(Cl)cc1)NNC(=S)NC(=O)c1cccs1,i,i,i,i,122*,316%*,i,i,68*
SMILES,RGS4 act,MrgX1 PAM,RGS4 block,MrgX1 antagonist,MrgX1 ag,MrgX1 ag confirm,HEK293 Ca flux,HEK293 Ca counter,HEK293 Ca cntr2
O=C(COC(=O)[C@H](Cc1ccccc1)NC(=O)c1ccco1)NCc1ccccc1,i,i,i,i,i,.,.,.,.
O=C(NNC(=S)Nc1ccc(F)cc1F)c1ccco1,i,i,i,i,i,.,.,.,.
CC(CN1CCOCC1)OC(=O)C(C)(c1ccccc1)c1ccccc1 (stereo not given),i,i,i,i,i,.,.,.,.
CC(C)c1ccc(N(C(=O)c2csnn2)C(C(=O)NC2CCCC2)c2cccnc2)cc1 (stereo not given),i,i,i,i,33*,i,i,i,i
O=C(CNCC1CCCCC1)Nc1ccc(OC(F)(F)F)cc1,i,i,i,i,106*,416%*,i,i,52*
O=C(Nc1cc2c3c(c1)CC(=O)N3CCC2)c1ccc(Cl)cc1,i,i,i,i,i,.,.,.,.
COc1cccc(-n2nnc(S(=O)(=O)c3ccc(C)cc3)c2N)c1,i,i,i,i,36*,i,i,i,i
O=C(CCl)Nc1cccc(S(=O)(=O)N2CCCCCC2)c1,i,i,i,i,42*,165%*,i,i,i
Fc1ccc(-c2cn(-c3ccccc3)c3[n+]2CCS3)cc1,i,i,i,i,i,.,.,.,.
Cc1sc(NC(=O)C2CCCCC2C(=O)O)c(C(N)=O)c1-c1ccc(C(C)(C)C)cc1 (stereo not given),i,i,i,i,95*,299%*,i,i,68*
COc1cccc(N/C(SCc2ccccc2C)=C(/C#N)C(=O)NCc2cccs2)c1,i,i,i,i,i,.,.,.,.
O=C1CC(O)(C(F)(F)F)Oc2c1ccc1ccccc21 (stereo not given),i,i,i,i,90*,565%*,i,i,103*
Cc1ccc(-n2nc(C)c3c2OC(N)=C(C#N)C3c2ccccc2F)cc1 (stereo not given),i,i,i,i,27*,163%*,i,i,i
Cc1ccc(C)c2nc3sc(C(=O)N4CCOCC4)c(N)c3cc12,i,i,i,i,31*,284%*,i,i,82*
CC(C)CCN1C(Nc2ccccc2)=NC[C@@H]1CC(C)C,i,i,i,i,i,.,.,.,.
CCSc1nnc(-c2cc(Br)ccc2N=Cc2c(C)[nH]n(-c3ccccc3)c2=O)c(=O)[nH]1,i,i,i,i,71*,109%*,i,i,61*
